Bioassay records from PubChem BioAssay.
Tn7 DDE FP = DD(E)-Tn7 binding inhibition, primary FP screen | FP displacement of FITC-Tn7 peptide from fibrin DD(E); 0% = median of compound wells per plate | hit rate 0.13% among 370,000 | inhibition, % at 8.3 µM | AID 720508 | P02675;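 active means inhibition above the mean of compounds falling within the control limits plus 3 SD of them, cut at about 14% in these data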;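 further: 0% = plate median of compound wells and 100% = 10 µM Aha-Tn7 peptide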
Target sequence (P02675 whole entry, looked up): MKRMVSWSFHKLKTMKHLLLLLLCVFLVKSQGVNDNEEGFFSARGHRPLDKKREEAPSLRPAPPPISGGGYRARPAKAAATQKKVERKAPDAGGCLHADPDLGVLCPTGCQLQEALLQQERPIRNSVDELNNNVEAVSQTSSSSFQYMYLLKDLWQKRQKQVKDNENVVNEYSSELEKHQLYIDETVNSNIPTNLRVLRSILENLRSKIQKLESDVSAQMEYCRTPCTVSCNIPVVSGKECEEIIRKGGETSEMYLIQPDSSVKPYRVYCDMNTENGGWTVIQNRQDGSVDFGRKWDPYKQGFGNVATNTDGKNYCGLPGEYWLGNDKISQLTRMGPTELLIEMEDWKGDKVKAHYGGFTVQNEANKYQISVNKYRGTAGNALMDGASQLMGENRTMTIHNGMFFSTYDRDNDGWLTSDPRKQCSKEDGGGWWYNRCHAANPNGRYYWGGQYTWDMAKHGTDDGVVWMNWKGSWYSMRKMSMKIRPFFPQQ
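system = human fibrin DD(E) protein | quantity = DD(E) 2 µM final | medium = Tris/NaCl/CaCl2 buffer, pH 7.8 | also added = labelled Tn7 tracer, 0.1 µM | compound dosing = single point at 8.3 µM | timing = compound with protein 10 min, then 3 h after probe, room temperature | signal = FP measurement | benchmarks = Aha-Tn7 high control | repeats = one replicate per compound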
Keap1-Nrf2 PPI = inhibitors of human Keap1-Nrf2 protein-protein interaction. hit rate 0.15% among 340,000. Q14145. Keap1 Kelch-Nrf2 peptide fluorescence polarization, 1536-well. AID 504523. inhibition, % at 9.4 µM; in the data active means inhibition above about 12%;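 further: human Keap1 Kelch domain with fluorescein labeled Nrf2 9mer peptide probe; 0% = neutral control wells and 100% = peptide positive control; higher means more block of Keap1 binding to Nrf2 peptide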
C-LANA FP = inhibitors of KSHV LANA C-terminal domain DNA binding; MBP-C-LANA/FAM-LBS DNA binding, fluorescence polarization; inhibition, % at 9 µM; hit rate 0.078% among 340,000; AID 504423;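 active means highest replicate inhibition at or above 60% at 9 µM, even if other replicates fall short; inactive means all replicates below 60% inhibition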;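 further: 0% = neutral control wells and 100% = 4 µM acridine orange control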
Rtt109 Vps75 = inhibitors of Candida albicans Rtt109/Vps75 histone acetyltransferase. inhibition, % at 34.9 µM. hit rate 0.16% among 330,000. purified Rtt109/Vps75, ThioGlo CoA-SH fluorescence, 4 h. Q5AAJ8. AID 540336;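 active means inhibition of at least 50% in every replicate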
Tn6 DDE FP = inhibitors of Tn6 peptide binding to human fibrin DD(E). P02675. hit rate 0.21% among 370,000. Fibrin DD(E) TRITC-Tn6 fluorescence polarization displacement. inhibition, % at 8.3 µM;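 active means inhibition above a per-campaign cutoff: mean of compounds within control limits plus 3 SD, cut at about 15% in these data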;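 further: 0% = median of all compound wells on the plate and 100% = blocking peptide control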
Tn6 DDE ctr = DD(E)-Tn6 binding inhibition, counter-screen; Fibrin DD(E), TRITC-Tn6 fluorescence polarization displacement; 0% = median of compound wells, not DMSO; shares compounds with Tn6 DDE FP; inhibition, % at 8.3 µM; hit rate 2% among 680; AID 720621;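 active means inhibition above the mean of test compounds lying between the control limits plus 3 SD of those, cut at about 14% in these data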;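 further: 0% = median of compound wells and 100% = wells with Aha-Tn7 blocking peptide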
Tn6 DDE conf = DD(E)-Tn6 binding inhibition, FP confirmation. hit rate 10% among 680. FP displacement of TRITC-Tn6 peptide from DD(E); 0% = per-plate median of test wells. inhibition, % at 8.3 µM. shares compounds with Tn6 DDE FP. AID 720631;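 active means inhibition above the mean of compounds lying within the control limits plus 3 SD, cut at about 16% in these data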;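 further: 100% = high control wells holding a competing inhibitor peptide at 10 µM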
Active calls of the source: *; · = not tested or not shown; ! = not active in a repeat. In the library only some 0.6% were active in any assay of this set; here they are far more common.

SMILES	Tn7 DDE FP	Keap1-Nrf2 PPI	C-LANA FP	Rtt109 Vps75	Tn6 DDE FP	Tn6 DDE ctr	Tn6 DDE conf
CC(C)c1ccc(CNc2nnnn2C)cc1	3.5	-4.6	-0.6	1.5	19.2*	0.3	0.2
NS(=O)(=O)c1ccc(CNC(=O)C2(c3ccc(Cl)cc3)CC2)cc1	1.7	-0.1	-1.0	1.3	-4.2	·	·
COC(=O)[C@]12C[C@H](CC(=O)N3CCCC3)C(=O)N(Cc3ccco3)C1=C[C@H](COCc1ccccc1)O[C@@H]2C	-1.7	·	·	·	-0.7	·	·
COC(=O)[C@]12C[C@H](CC(=O)NCc3ccc(OC)c(OC)c3)C(=O)N(CCc3ccc(OC)c(OC)c3)C1=C[C@H](COCc1ccccc1)O[C@@H]2C	2.3	·	·	·	15.3*	-5.2	-10.2
CCn1nnnc1SCC(=O)Nc1nc(C)c(C)s1	3.5	0.6	-3.5	1.2	16.1*	2.9	1.6
O=C(CN1C(=O)c2cccnc2Oc2ccc(Cl)cc21)N1CCCC1	2.9	-3.4	-1.3	-2.7	16.4*	0.6	0.2
C[C@H]1C2CC(OC(=O)NCc3ccc(Cl)cc3)C(C2)[C@H]2CCCCN21 (stereo partly specified)	7.1	·	·	·	-2.3	·	·
O=C(CSc1ccc(-c2nc3ccccc3[nH]2)cn1)Nc1ccc(S(=O)(=O)NC2CC2)cc1	-4.1	-0.1	1.0	5.7	182.5*	8.8	-12.3
CCN1C(=O)CC(N2CCN(CC(=O)NC(C)C)CC2)C1=O (stereo unspecified)	-2.0	-2.0	0.4	1.2	15.5*	0.8	-2.0
O=C(Nc1ccccc1N1CCCC1)c1ccc(Cl)cc1Cl	4.5	1.2	8.4	-3.1	16.3*	0.5	-3.6
COc1ccc(S(=O)(=O)N2CCCCCC2)c2ccccc12	-3.2	·	·	·	2.2	·	·
C/C(=N\NC(=O)c1ccc([N+](=O)[O-])cc1)c1c(O)cc(C)oc1=O	-0.2	-1.5	-0.7	-1.6	-1.4	·	·
CCOC(=O)c1ccc(NC(=O)CSc2nnc(-c3cccc(C)c3)n2C)cc1	0.4	·	·	·	6.0	·	·
CCOc1ccc(OCC)c(S(=O)(=O)n2cnc(C)c2)c1	-3.7	1.9	-0.8	-3.7	16.3*	-3.0	-7.6
C[n+]1cc2c3c(ccc2c2ccc4cc5c(cc4c21)OCO5)OCO3	9.8	·	·	·	27.4*	2.7	19.9*
O=S1(=O)c2ccc(N3CCSCC3)cc2Oc2ccccc2CN1Cc1cn(Cc2ccccc2C(F)(F)F)nn1	-0.3	·	·	·	-0.8	·	·
Cc1cc(C(=O)COc2cc(F)ccc2[N+](=O)[O-])c(C)n1C1CC1	6.0	-2.5	1.2	-3.2	15.9*	2.8	1.3
COCCCNc1nc2c(c(=O)[nH]c(=O)n2C)n1CC(O)COc1ccccc1C (stereo unspecified)	5.2	2.2	0.6	1.4	17.1*	-0.6	0.1
COC(=O)c1ccc2c(c1)C(C)(C)C(/C=C/c1ccccc1O)=[N+]2C	-19.7	-112.9	-1.5	1.0	58.1*	-34.0	3.7
Cc1nnc(SCC2=C(C(=O)O)N3C(=O)C(NC(=O)COc4ccccc4)C3SC2)s1 (stereo unspecified)	4.3	-3.9	2.1	0.8	1.6	·	·
C=CC[C@@H]1NN2C(=O)[C@@H](C)[C@@H]3c4ccccc4C=NN3[C@@H]2c2ccccc21	10.3	·	·	·	-0.8	·	·
Nc1ccc2c(S(=O)(=O)O)cccc2c1S(=O)(=O)O	-4.1	-2.1	1.9	2.2	-7.3	·	·
O=C(Nn1cnnc1)c1cc(Br)ccc1Cl	-6.1	-1.7	-0.4	-3.6	0.2	·	·
O=C(O)c1ccc(-n2nc(C(F)(F)F)c3c2CCCC3)cc1	2.1	-2.6	-1.3	7.4	21.1*!	3.9	2.9
O=C1N=C(N2CCN(c3ccccc3)CC2)S/C1=C/c1ccco1	2.9	-3.4	-2.4	12.7	16.9*	9.2	2.1
Cc1cccc(C)c1NC(=S)Nc1ccc(F)cc1	-4.1	0.8	-0.3	4.2	-2.1	·	·
CNC(=O)c1ccc(NC(=O)CC23CC4CC(CC(C4)C2)C3)cc1	8.4	-2.4	0.3	7.4	3.8	·	·
COc1ccc(-n2c(=S)[nH]c3cc(C(=O)Nc4ccc(OC)c(OC)c4)ccc3c2=O)cc1	-2.1	1.0	2.1	-3.5	16.9*	-3.0	-12.1
O=C(CN1C(=O)c2cccnc2Oc2ccc(Cl)cc21)N1CCCCCC1	-2.0	-8.4	0.3	-1.0	1.8	·	·
